# Results: ChEMBL document CHEMBL1148725, “2,2,2-Trichloro-N-({2-[2-(dimethylamino)ethyl]-1,3-dioxo-2,3-dihydro-1H-benzo[de]isoquinolin- 5-yl}carbamoyl)acetamide (UNBS3157), a novel nonhematotoxic naphthalimide derivative with potent antitumor activity” (J Med Chem, 2007)
# The source made the active and inactive calls. No cut-off for these calls is given here.
# What was measured:
# Mus musculus [1] = assay: Hematotoxicity in B6D2F1 mouse assessed as platelet count at 80 mg/kg, po; assay type: organism-based; set-up: dose 80 mg/kg, route oral; conditions: in vivo
# Mus musculus [2] = assay: Hematotoxicity in B6D2F1 mouse assessed as platelet count at 160 mg/kg, po; assay type: organism-based; set-up: dose 160 mg/kg, route oral; conditions: in vivo
# [3] = Antiproliferative activity against U373MG cells after 72 hrs by MTT assay; assay type: functional, cell-based, Homo sapiens, U-373MG ATCC; conditions: Homo sapiens, U373 MG, 72 h
# Summary of the method: (§1)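 Cells cultured with each compound for three days; growth then read by the MTT colorimetric assay and reported as IC50 (µM).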
# HCT-15 = assay: Antiproliferative activity against HCT15 cells after 72 hrs by MTT assay; assay type: functional, cell-based, Homo sapiens; conditions: Homo sapiens, HCT-15, 72 h; summary of the method: as §1
# MCF7 [4] = assay: Antiproliferative activity against MCF7 cells after 72 hrs by MTT assay; assay type: functional, cell-based, Homo sapiens; conditions: Homo sapiens, MCF7, 72 h; summary of the method: as §1
# [5] = Toxicity in ip dosed B6D2F1 mouse; assay type: organism-based; conditions: in vivo
# Summary of the method: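 Acute MTD was set by a single i.p. dose to groups of three healthy female B6D2F1 mice, at 2.5, 5, 10, 20, 40, 80 and 160 mg/kg. The MTD is the dose just below the lowest dose that killed at least one mouse.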
# L1210 [6] = assay: Antitumor activity in L1210 cells xenografted B6D2F1 mouse at 10 mg/kg, ip relative to control; assay type: functional; conditions: route intraperitoneal
# Summary of the method: (§2)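 Mice grafted with L1210 leukaemia cells on day 0, then dosed i.p. four times weekly on days 1-4 and 8-11. Five mice per group. Outcome is %T/C, the median survival of treated over control. Kruskal-Wallis test followed by Dunn comparisons against control.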
# L1210 [7] = assay: Antitumor activity in L1210 cells xenografted B6D2F1 mouse at 20 mg/kg, ip relative to control; assay type: functional; conditions: route intraperitoneal; summary of the method: as §2
# L1210 [8] = assay: Antitumor activity in L1210 cells xenografted B6D2F1 mouse at 40 mg/kg, ip relative to control; assay type: functional; conditions: route intraperitoneal; summary of the method: as §2
# L1210 [9] = assay: Antitumor activity in L1210 cells xenografted B6D2F1 mouse at 80 mg/kg, ip relative to control; assay type: functional; conditions: route intraperitoneal; summary of the method: as §2
# L1210 [10] = assay: Antitumor activity in L1210 cells xenografted B6D2F1 mouse at 120 mg/kg, ip relative to control; assay type: functional; conditions: route intraperitoneal; summary of the method: as §2
# Mus musculus [11] = assay: Hematotoxicity in B6D2F1 mouse assessed as platelet count at 10 mg/kg, iv; assay type: organism-based; set-up: dose 10 mg/kg, route intravenous; conditions: in vivo
# Mus musculus [12] = assay: Hematotoxicity in B6D2F1 mouse assessed as platelet count at 20 mg/kg, iv; assay type: organism-based; set-up: dose 20 mg/kg, route intravenous; conditions: in vivo
# Mus musculus [13] = assay: Hematotoxicity in B6D2F1 mouse assessed as WBC count at 10 mg/kg, iv; assay type: organism-based; set-up: dose 10 mg/kg, route intravenous; conditions: in vivo
# Mus musculus [14] = assay: Hematotoxicity in B6D2F1 mouse assessed as platelet count at 40 mg/kg, iv; assay type: organism-based; set-up: dose 40 mg/kg, route intravenous; conditions: in vivo
# Mus musculus [15] = assay: Hematotoxicity in B6D2F1 mouse assessed as RBC count at 10 mg/kg, iv; assay type: organism-based; set-up: dose 10 mg/kg; conditions: in vivo
# Mus musculus [16] = assay: Hematotoxicity in B6D2F1 mouse assessed as RBC count at 20 mg/kg, iv; assay type: organism-based; set-up: dose 20 mg/kg, route intravenous; conditions: in vivo
# Mus musculus [17] = assay: Hematotoxicity in B6D2F1 mouse assessed as WBC count at 40 mg/kg, iv; assay type: organism-based; set-up: dose 40 mg/kg, route intravenous; conditions: in vivo
# Mus musculus [18] = assay: Hematotoxicity in B6D2F1 mouse assessed as RBC count at 120 mg/kg, po; assay type: organism-based; set-up: dose 120 mg/kg, route oral; conditions: in vivo
# Mus musculus [19] = assay: Hematotoxicity in B6D2F1 mouse assessed as RBC count at 160 mg/kg, po; assay type: organism-based; set-up: dose 160 mg/kg, route oral; conditions: in vivo
# Mus musculus [20] = assay: Hematotoxicity in B6D2F1 mouse assessed as WBC count at 80 mg/kg, po; assay type: organism-based; set-up: dose 80 mg/kg, route oral; conditions: in vivo
# Mus musculus [21] = assay: Hematotoxicity in B6D2F1 mouse assessed as WBC count at 120 mg/kg, po; assay type: organism-based; set-up: dose 120 mg/kg, route oral; conditions: in vivo
# Mus musculus [22] = assay: Hematotoxicity in B6D2F1 mouse assessed as WBC count at 160 mg/kg, po; assay type: organism-based; set-up: dose 160 mg/kg, route oral; conditions: in vivo
# A549 = assay: Antitumor activity against human A549 cells xenografted in mouse at 10 mg/kg, iv; assay type: functional, organism-based; set-up: dose 10 mg/kg
# Summary of the method: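 Human A549 NSCLC cells grafted orthotopically into the lungs of immunocompromised mice. Compound given i.v. at 10 mg/kg. Survival gain assessed by survival curve analysis.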
# [23] = target: DNA topoisomerase 2-alpha (Homo sapiens) (UniProt P11388); assay: Inhibition of human topoisomerase 2-mediated kinetoplast DNA […] at 50 uM
# Summary of the method: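 Topoisomerase II strand-passage activity by kDNA decatenation; compounds at 50 µM; catenated networks stay in wells, decatenated kDNA enters ethidium bromide-stained agarose gel; no-enzyme and no-drug reactions as controls.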
# PC-3 [24] = assay: Induction of apoptosis in human PC3 cells at 10 uM after 72 hrs; assay type: functional
# Summary of the method: (§3)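 Prostate cancer cells exposed for 72 h to 0, 1 or 10 µM. Apoptosis quantified by flow cytometry after Annexin V-FITC staining.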
# DU-145 [25] = assay: Induction of apoptosis in human DU145 cells at 10 uM after 72 hrs; assay type: functional; summary of the method: as §3
# DU-145 [26] = assay: Induction of apoptosis in human DU145 cells assessed as p53 activation; assay type: functional, cell-based
# Summary of the method: (§4)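 PC-3 and DU-145 cells treated over 72 h at 1 and 10 µM, compared with untreated cells. p53, PARP cleavage and procaspase-3/-9 activation assessed by immunoblotting.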
# MCF7 [27] = assay: Induction of apoptosis in human MCF7 cells assessed as p53 activation; assay type: functional, cell-based
# Summary of the method: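 MCF-7 cells treated and p53 activation assessed by immunoblotting, with tubulin as loading control. Adriamycin (2.5 µM, 24 h) served as positive control.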
# PC-3 [28] = assay: Induction of apoptosis in human PC3 cells assessed as procaspase-8 activation; assay type: functional, cell-based
# PC-3 [29] = assay: Induction of apoptosis in human PC3 cells assessed as procaspase-9 activation; assay type: functional, cell-based; summary of the method: as §4
# DU-145 [30] = assay: Induction of apoptosis in human DU145 cells assessed as procaspase-9 activation; assay type: functional, cell-based; summary of the method: as §4
# PC-3 [31] = assay: Cell cycle arrest in PC3 cells assessed as accumulation at G2 phase at 10 uM after 72 hrs; assay type: functional, cell-based; conditions: Homo sapiens
# Summary of the method: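 PC-3 or DU-145 cells treated for 72 h with 0, 1 or 10 µM. Cell-cycle distribution (G0/G1, S, G2/M) determined by propidium iodide staining.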
# PC-3 [32] = assay: Induction of senescence in human PC3 cells; assay type: functional, cell-based
# Summary of the method: (§5)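 SA-β-galactosidase staining of PC-3 and DU-145 prostate cancer cells after 72 h at 10 µM; adriamycin 20 nM as positive control; expressed as percentage of positively stained cells.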
# DU-145 [33] = assay: Induction of senescence in human DU145 cells; assay type: functional, cell-based; summary of the method: as §5
# Mus musculus [34] = assay: Hematotoxicity in ip dosed B6D2F1 mouse assessed as decrease in WBC count; assay type: organism-based; conditions: in vivo
# Summary of the method: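 Healthy female B6D2F1 mice, 10 per group, were dosed i.p. three times a week for five consecutive weeks (15 doses). Each compound was given at two dose levels chosen relative to its MTD, in DMSO/saline 5:95 v/v. Mice were sacrificed 3 days after the last dose, and platelet, RBC and WBC counts were taken by Coulter counter. Data are mean ± SEM.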
# Homo sapiens = organism: Homo sapiens; assay: Inhibition of human topoisomerase 2 at 50 uM by plasmid linearization assay
# MDA-MB-231 = assay: Antitumor activity against human MDA-MB-231 cells xenografted in immunocompromised mouse at 10 mg/kg, iv
# Chain of DNA topoisomerase 2-alpha (Homo sapiens) (P11388 whole entry): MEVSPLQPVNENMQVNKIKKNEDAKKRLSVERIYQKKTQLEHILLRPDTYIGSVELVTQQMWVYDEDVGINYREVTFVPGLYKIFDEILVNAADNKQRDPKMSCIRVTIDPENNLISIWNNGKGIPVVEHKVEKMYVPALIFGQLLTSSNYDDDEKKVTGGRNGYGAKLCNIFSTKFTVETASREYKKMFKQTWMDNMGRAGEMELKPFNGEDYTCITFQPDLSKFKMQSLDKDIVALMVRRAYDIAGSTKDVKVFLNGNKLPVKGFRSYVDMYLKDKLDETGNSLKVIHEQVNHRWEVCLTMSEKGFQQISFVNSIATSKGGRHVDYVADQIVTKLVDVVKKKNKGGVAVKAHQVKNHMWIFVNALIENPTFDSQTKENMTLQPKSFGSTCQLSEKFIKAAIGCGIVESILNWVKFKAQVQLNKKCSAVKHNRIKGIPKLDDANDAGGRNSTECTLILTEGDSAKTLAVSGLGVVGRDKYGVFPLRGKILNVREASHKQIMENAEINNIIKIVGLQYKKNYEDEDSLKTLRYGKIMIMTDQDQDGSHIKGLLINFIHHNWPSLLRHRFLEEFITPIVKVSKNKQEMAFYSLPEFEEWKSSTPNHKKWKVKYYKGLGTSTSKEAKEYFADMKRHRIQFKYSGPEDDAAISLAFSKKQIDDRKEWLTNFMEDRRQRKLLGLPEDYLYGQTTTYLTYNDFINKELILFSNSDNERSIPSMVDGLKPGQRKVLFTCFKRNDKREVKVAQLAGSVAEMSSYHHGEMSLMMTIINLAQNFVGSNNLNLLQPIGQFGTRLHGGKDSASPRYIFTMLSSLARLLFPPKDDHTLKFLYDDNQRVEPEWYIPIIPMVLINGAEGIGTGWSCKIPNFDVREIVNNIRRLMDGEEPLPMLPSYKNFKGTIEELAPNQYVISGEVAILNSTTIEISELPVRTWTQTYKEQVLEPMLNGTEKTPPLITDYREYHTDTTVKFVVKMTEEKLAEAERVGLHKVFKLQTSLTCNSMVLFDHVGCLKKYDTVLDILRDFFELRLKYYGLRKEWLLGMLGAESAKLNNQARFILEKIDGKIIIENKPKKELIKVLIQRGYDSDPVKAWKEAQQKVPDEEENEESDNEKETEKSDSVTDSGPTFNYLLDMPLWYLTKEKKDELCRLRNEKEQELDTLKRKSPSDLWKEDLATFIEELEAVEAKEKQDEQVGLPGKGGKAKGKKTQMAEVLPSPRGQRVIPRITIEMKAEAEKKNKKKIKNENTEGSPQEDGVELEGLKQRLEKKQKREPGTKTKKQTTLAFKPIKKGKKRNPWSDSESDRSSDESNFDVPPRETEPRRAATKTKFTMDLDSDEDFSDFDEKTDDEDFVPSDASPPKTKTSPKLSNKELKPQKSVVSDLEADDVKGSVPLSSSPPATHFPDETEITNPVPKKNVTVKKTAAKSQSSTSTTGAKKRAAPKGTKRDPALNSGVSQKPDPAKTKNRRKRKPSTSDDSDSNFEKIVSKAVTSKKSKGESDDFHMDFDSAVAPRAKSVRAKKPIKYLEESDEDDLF
smiles,measurement,setting,value
CN(C)CCN1C(=O)c2cccc3cc(NC(=O)NC(=O)C(Cl)(Cl)Cl)cc(c23)C1=O,Activity,Mus musculus [1],872 10^3 /uL
same,Activity,Mus musculus [2],1005 10^3 /uL
same,IC50,[3],900 nM
same,IC50,HCT-15,900 nM
same,IC50,MCF7 [4],1800 nM
same,MTD,[5],> 160 mg/kg
same,Activity,L1210 [6],197%
same,Activity,L1210 [7],205%
same,Activity,L1210 [8],272%
same,Activity,L1210 [9],>300%
same,Activity,L1210 [10],281%
same,Activity,Mus musculus [11],402 10^3 /uL
same,Activity,Mus musculus [12],397 10^3 /uL
same,Activity,Mus musculus [13],3.92 10^3 /uL
same,Activity,Mus musculus [14],430 10^3 /uL
same,Activity,Mus musculus [15],9.41 10^6 /uL
same,Activity,Mus musculus [16],9.09 10^6 /uL
same,Activity,Mus musculus [17],2.97 10^3 /uL
same,Activity,Mus musculus [18],10.13 10^6 /uL
same,Activity,Mus musculus [19],10.13 10^6 /uL
same,Activity,Mus musculus [20],3.21 10^3 /uL
same,Activity,Mus musculus [21],2.85 10^3 /uL
same,Activity,Mus musculus [22],2.82 10^3 /uL
same,Activity,A549,Active
same,Activity,[23],Active
same,Activity,PC-3 [24],10%
same,Activity,DU-145 [25],15%
same,Activity,DU-145 [26],inactive
same,Activity,MCF7 [27],inactive
same,Activity,PC-3 [28],inactive
same,Activity,PC-3 [29],inactive
same,Activity,DU-145 [30],inactive
same,Activity,PC-3 [31],Active
same,Activity,PC-3 [32],inactive
same,Activity,DU-145 [33],Active
same,Activity,Mus musculus [34],Non-toxic
same,Activity,Homo sapiens,inactive
same,Activity,MDA-MB-231,Active
